Active and inactive are the calls of the source. The calls are words filed in the database; no cut-off is given here.
Assays:
HepG2 [1] = test: Cytotoxicity against human HepG2 cells after 24 to 72 hrs by MTT assay; assay type: functional, cell-based
How it was run: (§1)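 HepG2 cells plated in triplicate and treated with a range of compound concentrations. MTT assay run after 24, 48 and 72 h. Data given as mean ± SD of triplicates, with p <0.05 flagged.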

[2] = biological target: T1, Nuclear factor NF-kappa-B complex (Homo sapiens) (UniProt Q00653+P19838+Q04206); test: Inhibition of NF-kappaB in human HepG2 cell extract assessed as reduction in cyclin D1 expression at 50 uM after 12 to 48 hrs by Western blotting; assay type: cell-based
T1 sequence (P19838 whole entry, looked up): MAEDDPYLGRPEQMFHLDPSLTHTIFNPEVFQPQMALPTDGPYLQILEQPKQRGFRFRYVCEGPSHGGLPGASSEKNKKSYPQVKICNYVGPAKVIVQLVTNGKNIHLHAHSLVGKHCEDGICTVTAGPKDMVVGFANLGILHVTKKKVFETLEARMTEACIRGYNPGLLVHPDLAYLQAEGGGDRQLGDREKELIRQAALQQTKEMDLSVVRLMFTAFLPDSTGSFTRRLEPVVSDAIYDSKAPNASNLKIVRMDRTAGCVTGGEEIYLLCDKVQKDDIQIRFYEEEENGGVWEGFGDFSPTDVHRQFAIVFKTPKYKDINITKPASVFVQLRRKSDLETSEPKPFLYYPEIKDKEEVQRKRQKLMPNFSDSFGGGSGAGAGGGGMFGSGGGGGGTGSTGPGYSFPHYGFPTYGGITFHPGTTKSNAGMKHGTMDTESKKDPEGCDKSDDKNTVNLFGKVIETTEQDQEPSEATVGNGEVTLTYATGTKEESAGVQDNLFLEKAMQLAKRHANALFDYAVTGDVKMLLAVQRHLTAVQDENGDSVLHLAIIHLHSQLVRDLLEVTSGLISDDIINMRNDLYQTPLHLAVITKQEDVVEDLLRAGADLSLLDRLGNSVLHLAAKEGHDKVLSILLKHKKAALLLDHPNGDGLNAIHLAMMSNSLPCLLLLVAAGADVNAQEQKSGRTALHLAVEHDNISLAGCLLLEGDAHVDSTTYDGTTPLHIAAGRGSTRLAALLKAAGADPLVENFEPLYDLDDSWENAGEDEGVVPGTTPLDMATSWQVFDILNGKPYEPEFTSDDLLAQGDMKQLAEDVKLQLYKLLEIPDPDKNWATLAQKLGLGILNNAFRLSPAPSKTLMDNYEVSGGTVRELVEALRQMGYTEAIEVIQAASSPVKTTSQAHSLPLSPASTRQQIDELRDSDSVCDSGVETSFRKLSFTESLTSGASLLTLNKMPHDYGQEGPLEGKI
T1 sequence (Q00653 whole entry, looked up): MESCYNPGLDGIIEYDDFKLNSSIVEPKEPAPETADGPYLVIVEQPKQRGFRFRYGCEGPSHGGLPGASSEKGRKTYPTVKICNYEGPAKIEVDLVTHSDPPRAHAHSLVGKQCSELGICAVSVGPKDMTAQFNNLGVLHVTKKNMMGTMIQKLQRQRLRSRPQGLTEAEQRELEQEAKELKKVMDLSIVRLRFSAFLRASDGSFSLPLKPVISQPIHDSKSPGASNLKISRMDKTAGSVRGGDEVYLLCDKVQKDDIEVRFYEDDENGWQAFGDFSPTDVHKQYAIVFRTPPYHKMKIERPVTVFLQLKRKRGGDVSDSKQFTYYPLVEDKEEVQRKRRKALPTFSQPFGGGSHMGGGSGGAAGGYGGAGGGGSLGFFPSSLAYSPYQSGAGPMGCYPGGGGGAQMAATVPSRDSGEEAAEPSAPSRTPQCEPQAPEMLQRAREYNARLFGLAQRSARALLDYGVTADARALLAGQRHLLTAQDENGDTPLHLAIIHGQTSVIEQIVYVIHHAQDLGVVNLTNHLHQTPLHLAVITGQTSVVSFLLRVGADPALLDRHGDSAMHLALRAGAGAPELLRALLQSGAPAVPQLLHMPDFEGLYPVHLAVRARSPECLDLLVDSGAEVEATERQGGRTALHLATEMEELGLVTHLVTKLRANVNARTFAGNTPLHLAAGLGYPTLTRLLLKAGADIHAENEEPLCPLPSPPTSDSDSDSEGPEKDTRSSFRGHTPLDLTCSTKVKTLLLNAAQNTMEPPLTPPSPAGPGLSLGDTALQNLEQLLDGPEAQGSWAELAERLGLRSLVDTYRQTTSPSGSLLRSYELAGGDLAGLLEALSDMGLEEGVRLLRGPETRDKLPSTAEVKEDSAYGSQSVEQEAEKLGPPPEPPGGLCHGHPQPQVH
T1 sequence (Q04206 whole entry, looked up): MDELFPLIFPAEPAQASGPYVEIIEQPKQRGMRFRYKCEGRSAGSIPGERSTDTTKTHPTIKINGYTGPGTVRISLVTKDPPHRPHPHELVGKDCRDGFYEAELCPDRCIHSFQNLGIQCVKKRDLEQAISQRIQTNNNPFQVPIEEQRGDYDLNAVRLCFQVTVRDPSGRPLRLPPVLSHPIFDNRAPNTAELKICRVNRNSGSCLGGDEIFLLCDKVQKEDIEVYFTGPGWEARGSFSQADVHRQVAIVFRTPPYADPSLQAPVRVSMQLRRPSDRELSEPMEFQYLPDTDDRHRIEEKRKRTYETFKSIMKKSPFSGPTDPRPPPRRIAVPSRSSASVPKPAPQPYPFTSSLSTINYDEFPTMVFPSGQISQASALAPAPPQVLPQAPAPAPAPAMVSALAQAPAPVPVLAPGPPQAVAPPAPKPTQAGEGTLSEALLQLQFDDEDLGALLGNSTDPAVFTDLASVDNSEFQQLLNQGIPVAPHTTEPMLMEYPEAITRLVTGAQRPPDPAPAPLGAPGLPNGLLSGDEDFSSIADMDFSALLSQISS
How it was run: (§2)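 HepG2 cells treated with 50 µM compound over a time course. Whole-cell extract (30 µg protein) resolved on 10% SDS–PAGE; membrane cut by molecular weight and probed for cyclin D1, Bcl-2, survivin or C-Myc. Blots stripped and reprobed for β-actin as loading control. Representative of two independent experiments.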

HepG2 [3] = test: Induction of apoptosis in human HepG2 cells assessed as PARP cleavage after 12 to 48 hrs by MTT assay; assay type: functional, cell-based; details: in the assay text read “by Western blotting” for “by MTT assay”
How it was run: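 HepG2 cells treated with compound over a time course. Whole-cell extract (30 µg protein) resolved on 10% SDS–PAGE; membrane cut by molecular weight, probed for PARP, then probed for β-actin on the same blots as loading control.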

HepG2 [4] = test: Cytotoxicity against human HepG2 cells at 5 to 15 uM by MTT assay; assay type: functional, cell-based; details: TDE = time-dependent effect; how it was run: as §1
[5] = biological target: T1, Nuclear factor NF-kappa-B complex (Homo sapiens); test: Inhibition of NF-kappaB DNA binding activity in human HepG2 cell nuclear extract at 50 uM by ELISA-based DNA binding assay; assay type: protein-complex assay; details: TDE = time-dependent effect
How it was run: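 HepG2 cells treated with 50 µM compound over a time course, then nuclear extracts prepared. Extract protein (5 µg) tested in an ELISA-based TransAM NF-κB DNA-binding kit. Representative of two independent experiments.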

Huh-7 = test: Cytotoxicity against human HuH7 cells by MTT assay; assay type: functional, cell-based
[6] = biological target: T1, Nuclear factor NF-kappa-B complex (Homo sapiens); test: Inhibition of NF-kappaB in human HepG2 cell extract assessed as reduction in MMP12 expression at indicated concentrations by Western blotting
HepG2 [7] = test: Antiinvasive activity in CXCL12-induced human HepG2 cells at 50 uM after 8 hrs by matrigel invasion assay
HepG2 [8] = test: Antiinvasive activity in CXCL12-induced human HepG2 cells at 50 uM after 8 hrs by in vitro migration assay
[9] = biological target: T1, Nuclear factor NF-kappa-B complex (Homo sapiens); test: Inhibition of NF-kappaB in human HepG2 cell extract assessed as reduction in Bcl-2 expression at 50 uM after 12 to 48 hrs by Western blotting; assay type: cell-based; how it was run: as §2
PLC-PRF-5 = test: Cytotoxicity against human PLC/PRF/5 cells by MTT assay; assay type: functional, cell-based
[10] = Cytotoxicity against human LO2 cells at 50 uM after 72 hrs by MTT assay; assay type: cell-based; details: l02, 72 h
[11] = biological target: T1, Nuclear factor NF-kappa-B complex (Homo sapiens); test: Inhibition of NF-kappaB in human HepG2 cell extract assessed as reduction in survivin expression at 50 uM after 12 to 48 hrs by Western blotting; assay type: cell-based; how it was run: as §2
[12] = biological target: T1, Nuclear factor NF-kappa-B complex (Homo sapiens); test: Inhibition of NF-kappaB in human HepG2 cell extract assessed as reduction in C-Myc expression at 50 uM after 12 to 48 hrs by Western blotting; assay type: cell-based; how it was run: as §2

Row | SMILES | IC50 (HepG2 [1]) [µM] | other results
1 | CN(C)C(=S)SCc1cc(=O)oc2c1ccc1ccccc12 | 63.9 | –
2 | COc1ccc2oc(=O)cc(CSC(=S)N(C)C)c2c1 | 60.4 | –
3 | O=c1cc(CSC(=S)N2CCCC2)c2ccc(F)cc2o1 | 62.5 | –
4 | COc1ccc2c(CSC(=S)N3CCCC3)cc(=O)oc2c1 | 61.5 | –
5 | COC(=O)Nc1ccc2c(CSC(=S)N(C)C)cc(=O)oc2c1 | 61.4 | –
6 | COc1ccc2oc(=O)cc(CSC(=S)N3CCCC3)c2c1 | 53.5 | –
7 | O=c1cc(CSC(=S)N2CCCC2)c2ccc(Cl)cc2o1 | 60.8 | –
8 | Cc1ccc2oc(=O)cc(CSC(=S)N(C)C)c2c1 | 65.5 | –
9 | CCOC(=O)Nc1ccc2c(CSC(=S)N(C)C)cc(=O)oc2c1 | 66.3 | –
10 | O=c1cc(CSC(=S)N2CCCC2)c2ccc3ccccc3c2o1 | 62.1 | –
11 | O=c1cc(CSC(=S)N2CCCC2)c2cc(F)ccc2o1 | 66.7 | –
12 | Cc1cc(C)c2c(CSC(=S)N(C)C)cc(=O)oc2c1 | 62.8 | –
13 | CCOC(=O)Nc1ccc2c(CSC(=S)N3CCCC3)cc(=O)oc2c1 | 14.8 | Activity [2]: Active; Activity (HepG2 [3]): Active; Activity (HepG2 [4]): tde; Activity [5]: tde; Activity (Huh-7): Dose-dependent effect; Activity [6]: Active; Activity (HepG2 [7]): Active; Activity (HepG2 [8]): Active; Activity [9]: Active; Activity (PLC-PRF-5): Dose-dependent effect; Activity [10]: Non-toxic; Activity (HepG2 [1]): Dose-dependent effect; Activity [11]: Active; Activity [12]: Active
14 | CN(C)C(=S)SCc1cc(=O)oc2ccc(F)cc12 | 58.6 | –

Source: ChEMBL document CHEMBL3392987, “Novel synthetic coumarins that targets NF-κB in Hepatocellular carcinoma” (Bioorg Med Chem Lett, 2015)
